Experiment [1] has as its system ACHN. Briefly: Cytotoxicity against human ACHN cells after 72 hrs by CCK8 assay. The format is functional, cell-based. The essentials: (§1)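 Renal cancer lines ACHN, 786-O and OS-RC-2; cell viability read by CCK-8 assay, with sorafenib as positive control.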
For orientation: Tetrazolium assays rely on reduction of a dye to a coloured formazan, in cell work by metabolically active cells.

Experiment [2] deals with 786-0. Briefly: Cytotoxicity against human 786-O cells after 72 hrs by CCK8 assay. Format: functional, cell-based. Particulars: for IC50: 786-0, 72 h. The essentials: as §1
For experiment [3], the system named is OS-RC-2. In words: Cytotoxicity against human OS-RC2 cells after 72 hrs by CCK8 assay. Format: functional, cell-based. Particulars: for IC50: OS-RC-2, 72 h. Summed up: as §1
Experiment [4] relates to HepG2. Briefly: Cytotoxicity against human HepG2 cells after 6 days by MTT assay. Format: functional, cell-based. The following applies: for IC50: HepG2, 144 h. The essentials: (§2)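 HepG-2 and SGC7901 cells; growth inhibition read by MTT method, with 5-fluorouracil as positive control.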
Experiment [5] deals with SGC-7901. Briefly: Cytotoxicity against human SGC7901 cells after 6 days by MTT assay. Format: functional, cell-based. The following applies: for IC50: SGC-7901, 144 h. The essentials:
as §2

In experiment [6] the test system is Escherichia coli. Briefly: Antimicrobial activity against Escherichia coli ATCC 25922 after 24 hrs by serial dilution method. The following applies: for MIC: ATCC 25922, 24 h. The format is functional. Summed up:
(§3)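 Serial broth dilution in 96-well microtiter plates. Compounds and controls are dissolved in DMSO as stock. Bacteria are grown overnight at 37 °C, then diluted to 10^6 cfu/mL. E. coli and S. aureus are grown in Luria–Bertani broth. P. multocida and E. rhusiopathiae are grown in trypticase soy broth with 10% calf serum. Plates are incubated at 37 °C for 24 h and read at 630 nm.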

Experiment [7] concerns Staphylococcus aureus. Briefly: Antimicrobial activity against Staphylococcus aureus subsp. aureus Rosenbach ATCC 25923 after 24 hrs by serial dilution method. The format is functional. Particulars: for MIC: Rosenbach ATCC 25923, 24 h. The essentials: as §3
The subject of experiment [8] is Erysipelothrix rhusiopathiae. Briefly: Antimicrobial activity against Erysipelothrix rhusiopathiae ATCC 19414 after 24 hrs by serial dilution method. Format: functional. The following applies: for MIC: ATCC 19414, 24 h. The essentials: as §3
Experiment [9] has as its system Pasteurella multocida. In words: Antimicrobial activity against Pasteurella multocida subsp. multocida ATCC 43137 after 24 hrs by serial dilution method. Format: functional. The following applies: for MIC: ATCC 43137, 24 h. The essentials: as §3

This passage reports IC50, MIC and Activity results from ChEMBL document CHEMBL4145582, “Cytotoxic and Antibacterial Eremophilane Sesquiterpenes from the Marine-Derived Fungus Cochliobolus lunatus SCSIO41401” (J Nat Prod, 2018).

Converted amounts (≈) assume the structure as drawn. The source made the active and inactive calls. No cut-off for these calls is given here.

The IC50 is the midpoint of a concentration-inhibition curve. Higher therefore signals weaker potency in that assay. In general, MIC refers to the lowest concentration that inhibits growth of the organism. A lower MIC goes with a more susceptible organism.

In the case of `C=C(C=O)[C@]1(O)C[C@@]2(C)C(=CC1=O)C=C[C@H](OC(=O)/C=C/C(C)=C/[C@@H](C)CC)[C@@H]2C`, the IC50 turned out to be 4.3 µM in [1]; 2.5 µM in [2]; 3.7 µM in experiment [3]; 1.4 µM in experiment [4]; 1.4 µM in experiment [5]. For the same compound, the MIC in experiment [6] is greater than 100 µg/mL; in [7], 1.5 µg/mL (≈ 3.64 µM); in experiment [8], 13 µg/mL (≈ 31.5 µM); in [9] it was 13 µg/mL (≈ 31.5 µM).
Consider `O=c1[nH]cc(F)c(=O)[nH]1` [FLUOROURACIL], for which the IC50 in experiment [4] and in experiment [5] was 12 µM throughout.
Regarding `Cc1cc(O)c2c(c1)C(=O)c1cc(O)cc(O)c1C2=O` [EMODIN], the values for the IC50 in [4] and in [5] were 1.7 µM and 5.6 µM, respectively. For the same compound, the MIC is greater than 100 µg/mL in [6], 100 µg/mL (≈ 370 µM) in [7], greater than 100 µg/mL in experiment [8] and greater than 100 µg/mL in [9].
Consider `CC1(C)S[C@@H]2[C@H](NC(=O)Cc3ccccc3)C(=O)N2[C@H]1C(=O)O` [PENICILLIN G], for which the MIC in experiment [7], in experiment [8] and in experiment [9] was 13 µg/mL (≈ 38.9 µM) each time.
Consider `Cc1cc(=O)c2c(C)cc(O)cc2o1`, for which the outcome in [1], in [2], in experiment [3], in experiment [4], in experiment [5] and in experiment [6] was inactive. Also, the result in experiment [7], in [8] and in experiment [9] was inactive.
As to `C=C(CO)[C@]1(O)C[C@@]2(C)C(=CC1=O)C=CC[C@@H]2C`, the IC50 in [1], in experiment [2], in experiment [3], in [4] and in experiment [5] was greater than 50 µM throughout. The MIC in [6], in experiment [7], in [8] and in [9] was greater than 100 µg/mL throughout.
Take `CN[C@@H]1[C@H](O[C@H]2[C@H](O[C@H]3[C@H](O)[C@@H](O)[C@H](N=C(N)N)[C@@H](O)[C@@H]3N=C(N)N)O[C@@H](C)[C@]2(O)C=O)O[C@@H](CO)[C@H](O)[C@H]1O` [STREPTOMYCIN]: in [6], the MIC was found to be 25 µg/mL (≈ 43 µM).
`CC[C@@H]1OC(=O)c2cc(O)ccc21`: the IC50 in [1], in experiment [2], in experiment [3], in experiment [4] and in [5] was greater than 50 µM each time. For the same compound, the MIC in experiment [6], in experiment [7], in experiment [8] and in [9] was greater than 100 µg/mL throughout.
Regarding `COC(=O)[C@]12Oc3cc(C)c(-c4ccc(O)c5c4O[C@@]4(C(=O)OC)C(=C(O)C[C@@H](C)[C@H]4O)C5=O)c(O)c3C(=O)C1=C(O)CC[C@H]2O`, the IC50 in [1] was greater than 50 µM; in experiment [2], 46 µM; in experiment [3], greater than 50 µM; in [4], greater than 50 µM; in experiment [5], greater than 50 µM. Further, the minimal inhibitory concentration (MIC) in [6] was greater than 100 µg/mL; in experiment [7] it was 50 µg/mL (≈ 78.3 µM); in experiment [8] it was 25 µg/mL (≈ 39.1 µM); in [9] it was 13 µg/mL (≈ 20.4 µM).
On to `CNC(=O)c1cc(Oc2ccc(NC(=O)Nc3ccc(Cl)c(C(F)(F)F)c3)cc2)ccn1` [SORAFENIB], for which the IC50 in experiment [1] came to 3.5 µM; in experiment [2], 5.3 µM; in experiment [3] it was 15 µM.
As for `CC[C@@H]1OC(=O)c2cc(O)c(O)cc21`, the IC50 was 34 µM in experiment [1]; 28 µM in experiment [2]; greater than 50 µM in experiment [3]; greater than 50 µM in experiment [4]; greater than 50 µM in experiment [5]. The MIC in [6], in experiment [7], in experiment [8] and in [9] was greater than 100 µg/mL in each case.
As to `CC[C@@H]1OC(=O)c2c1ccc(O)c2O`, the IC50 in experiment [1], in experiment [2], in experiment [3], in experiment [4] and in [5] was greater than 50 µM throughout. Also, the minimum inhibitory concentration (MIC) in [6], in experiment [7], in [8] and in [9] was greater than 100 µg/mL each time.
